ChEMBL document CHEMBL3785019, “Dihydropyrazole derivatives as telomerase inhibitors: Structure-based design, synthesis, SAR and anticancer evaluation in vitro and in vivo” (Eur J Med Chem, 2016)
Activity calls are given as the source filed them. No cut-off for these calls is given here.

Tests used:
HepG2 [1] = test: Cytotoxicity against human HepG2 cells after 48 hrs by MTT assay; type: functional, cell-based
In short: (§1)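 Tumor cells in log phase in RPMI 1640 + 10% FBS, seeded at 3×10^4 cells mL-1 and incubated 24 h (37 °C, 5% CO2). Test samples added at pre-set concentrations (6 wells each), doxorubicin as reference; 48 h exposure. MTT (2.5 mg·mL-1 in PBS) added for 4 h, formazan dissolved in DMSO, A570 read.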

[2] = target: T1, Telomerase reverse transcriptase (Homo sapiens, UniProt O14746); test: Inhibition of telomerase in human MGC-803 cells after 24 hrs by TRAP-PCR-ELISA assay; type: cell-based
T1 sequence (O14746 whole entry): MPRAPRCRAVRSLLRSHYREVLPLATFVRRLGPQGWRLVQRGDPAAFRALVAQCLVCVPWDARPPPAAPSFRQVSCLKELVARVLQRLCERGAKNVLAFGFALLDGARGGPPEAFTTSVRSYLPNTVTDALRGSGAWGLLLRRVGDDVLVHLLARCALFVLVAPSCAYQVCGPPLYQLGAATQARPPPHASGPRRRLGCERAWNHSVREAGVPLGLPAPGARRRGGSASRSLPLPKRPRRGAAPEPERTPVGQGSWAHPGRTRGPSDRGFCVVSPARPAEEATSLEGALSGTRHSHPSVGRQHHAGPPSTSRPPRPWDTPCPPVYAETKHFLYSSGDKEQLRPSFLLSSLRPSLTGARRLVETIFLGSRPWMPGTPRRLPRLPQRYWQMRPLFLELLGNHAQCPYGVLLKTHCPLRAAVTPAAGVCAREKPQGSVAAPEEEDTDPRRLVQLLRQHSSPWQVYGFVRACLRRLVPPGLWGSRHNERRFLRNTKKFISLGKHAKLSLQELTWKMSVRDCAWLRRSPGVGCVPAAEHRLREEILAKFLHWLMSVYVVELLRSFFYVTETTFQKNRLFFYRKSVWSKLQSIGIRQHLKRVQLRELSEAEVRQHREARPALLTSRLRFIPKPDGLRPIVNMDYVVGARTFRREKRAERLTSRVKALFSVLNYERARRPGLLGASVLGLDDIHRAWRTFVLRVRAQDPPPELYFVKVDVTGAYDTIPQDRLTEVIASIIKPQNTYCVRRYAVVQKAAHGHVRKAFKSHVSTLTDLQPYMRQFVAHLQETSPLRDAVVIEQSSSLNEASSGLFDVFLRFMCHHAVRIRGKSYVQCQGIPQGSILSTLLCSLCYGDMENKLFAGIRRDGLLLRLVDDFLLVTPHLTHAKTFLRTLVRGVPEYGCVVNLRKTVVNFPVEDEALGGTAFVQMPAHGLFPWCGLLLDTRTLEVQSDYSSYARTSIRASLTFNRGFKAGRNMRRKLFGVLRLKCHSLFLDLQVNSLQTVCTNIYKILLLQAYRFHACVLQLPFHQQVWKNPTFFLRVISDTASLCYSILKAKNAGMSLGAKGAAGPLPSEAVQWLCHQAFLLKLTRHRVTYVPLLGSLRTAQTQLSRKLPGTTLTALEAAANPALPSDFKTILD
In short: (§2)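 Cells lysed in RIPA on ice for 30 min; extract incubated with TRAP mix at 25 °C for 30 min, then 35 PCR cycles. Products hybridized to DIG probe, captured on streptavidin, detected with peroxidase anti-DIG at 490 nm; mean±SD.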

[3] = Cytotoxicity against human GES-1 cells after 48 hrs by MTT assay; type: cell-based; settings: GES1, 48 h
In short: (§3)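 Human normal gastric mucosa GES-1 and liver L-02 cells; MTT assay; IC50 expressed in mM as mean of triplicate experiments.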

[4] = Cytotoxicity against human MGC803 cells after 48 hrs by MTT assay; type: functional, cell-based, MGC-803; in short: as §1
Bcap37 = test: Cytotoxicity against human Bcap37 cells after 48 hrs by MTT assay; type: functional, cell-based; in short: as §1
[5] = Cytotoxicity against human PC3 cells after 48 hrs by MTT assay; type: functional, cell-based, PC-3; in short: as §1
[6] = Cytotoxicity against human L02 cells after 48 hrs by MTT assay; type: cell-based; settings: L02, 48 h; in short: as §3
[7] = target: T1, Telomerase reverse transcriptase; test: Inhibition of telomerase in human MGC-803 cells upto 60 uM after 24 hrs by TRAP-PCR-ELISA assay; type: cell-based; in short: as §2
Mus musculus [8] = test: Toxicity in mouse S180 cells xenografted Kunming mouse assessed as body weight at 60 mg/kg/day, QD administered via oral gavage for 10 consecutive days measured on day 11 (reference value: 23.84 +/- 2.11g); type: organism-based, CCRF S-180; settings: in vivo
In short: (§4)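 Kunming mice (20 ± 2 g) inoculated subcutaneously in right front armpit with seven-day-old ascites (0.2 ml, 2 × 10^6 cells). 24 h later randomized, 10 per group; oral gavage 60 mg/kg/day or normal saline (10 mL/kg) once daily for ten days. Sacrificed day 11; tumors and mice weighed. Inhibition rate = (Wcontrol − Wtreated)/Wcontrol × 100%.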

[9] = Antitumor activity against mouse EAC cells xenografted in Kunming mouse assessed as survival time at 60 mg/kg/day, QD administered via oral gavage for 10 consecutive days days (reference value: 16.6 +/- 2.02days); type: functional, Ehrlich
In short: (§5)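 EAC cells were grown in RPMI-1640 with 10% heat-inactivated FBS and were kept as ascites by passaging 0.2 mL (2 × 10^6 cells) between mice. Kunming mice weighing 20 ± 2 g were used. Survival was followed by mortality. Mean survival time is the sum of each mouse's survival days divided by the number of mice. %ILS is the […].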

HepG2 [10] = test: Antitumor activity against human HepG2 cells xenografted in Kunming mouse assessed as inhibition of tumor growth at 60 mg/kg/day, QD administered via oral gavage for 10 consecutive days; type: functional; settings: read-out: TGI; in short: as §4
Rattus norvegicus = test: Antitumor activity against DEN induced Sprague-Dawley rat hepatic tumor assessed as improvement of pathological changes at 50 mg/kg, po qd for 10 consecutive weeks by HE-staining based microscopic analysis; type: functional, organism-based
In short: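 Male SD rats (120~160 g) gavaged with DEN 8 mg/kg once daily, 6 days/week; DEN continued to week 16. From week 10, compound given orally at 50 mg·kg-1 once daily for 10 consecutive weeks; n = 12 per group. Similar parts of left liver lobe fixed in 4% polyformaldehyde, paraffin-embedded, sectioned, HE stained; histopathology viewed at ×200.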

Mus musculus [11] = test: Toxicity in human HepG2 cells xenografted Kunming mouse assessed as body weight at 60 mg/kg/day, QD administered via oral gavage for 10 consecutive days measured on day 11 (reference value: 25 +/- 1.65g); type: organism-based; settings: in vivo; in short: as §4
CCRF S-180 [12] = test: Antitumor activity against mouse S180 cells xenografted in Kunming mouse assessed as inhibition of tumor growth at 60 mg/kg/day, QD administered via oral gavage for 10 consecutive days; type: functional; settings: CCRF S-180, po, read-out: TGI; in short: as §4
HepG2 [13] = test: Antitumor activity against human HepG2 cells xenografted in Kunming mouse assessed as tumor weight at 60 mg/kg/day, QD administered via oral gavage for 10 consecutive days (reference value: 1.93 +/- 0.20g)
CCRF S-180 [14] = test: Antitumor activity against mouse S180 cells xenografted in Kunming mouse assessed as tumor weight at 60 mg/kg/day, QD administered via oral gavage for 10 consecutive days (reference value: 1.98 +/- 0.22g); type: functional; in short: as §4
[15] = Antitumor activity against mouse EAC cells xenografted in Kunming mouse assessed as prolongation of survival time at 60 mg/kg/day, QD administered via oral gavage for 10 consecutive days days relative to untreated control; type: functional; settings: Ehrlich; in short: as §5
Mus musculus [16] = test: Toxicity in Kunming mouse xenografted with mouse EAC cells assessed as body weight at 60 mg/kg/day, QD administered via oral gavage for 10 consecutive days measured on day 11 (reference value: 19.52 +/- 1.17g); type: organism-based, Ehrlich; settings: in vivo
[17] = Homo sapiens, HepG2, 48 h, read-out: IC50
[18] = Homo sapiens, MGC-803, 48 h, read-out: IC50
[19] = Homo sapiens, Bcap37, 48 h, read-out: IC50
[20] = Homo sapiens, PC-3, 48 h, read-out: IC50

| Structure (SMILES) | IC50 (HepG2 [1]; [17]) | IC50 [2] | IC50 [4, 18] | IC50 (Bcap37; [19]) | IC50 [5, 20] | also measured |
| --- | --- | --- | --- | --- | --- | --- |
| O=C(CCl)N1N=C(c2cc3ccccc3oc2=O)CC1c1ccccc1 (centres undefined) | 2.98 µM | 2.27 µM | 2.02 µM | 26.7 µM | 2.98 µM | IC50 [3]: 2110 µM; IC50 [6]: 1280 µM |
| CC1=NN(S(=O)(=O)c2ccc(C)cc2)C(c2cc(Br)cc(Br)c2O)C1 (centres undefined) |  |  |  |  | 51.2 µM | inhibition [7]: inactive; IC50 (HepG2 [1]; hepg2): Not Active; IC50 ([4]; mgc-803): Not Active; IC50 (Bcap37; bcap37): Not Active |
| CC1=NN(C(=O)CCl)C(c2cc(Br)ccc2O)C1 (centres undefined) | 16.3 µM | 3.17 µM | 13.5 µM | 32.3 µM | 8.89 µM |  |
| CC(C)CNCC(=O)N1N=C(c2cc3ccccc3oc2=O)CC1c1ccccc1 (centres undefined) | 9.97 µM | 3.17 µM | 29.7 µM | 6.3 µM | 1.92 µM |  |
| CC(=O)Oc1ccccc1C1CC(C)=NN1C(=O)CN1CCC(C(C)=O)CC1 (centres undefined) | 7.8 µM | 3.54 µM | 4.12 µM | 20.1 µM | 6.8 µM |  |
| COc1ccccc1C1CC(C)=NN1C(=O)C[N+]1(C)CCCC1 (centres undefined) | 32.2 µM | 11 µM | 12.2 µM | 9.98 µM | 11.2 µM |  |
| CCCCN(CCCC)CC(=O)N1N=C(c2cc3ccccc3oc2=O)CC1c1ccccc1 (centres undefined) | 2.45 µM | 0.98 µM | 2.96 µM | 3.37 µM | 4.87 µM | Activity (Mus musculus [8]): 24.64 g; Survival [9]: 23.89 days; inhibition in vivo at 60 mg/kg/day (HepG2 [10]): 46.1%; Activity (Rattus norvegicus): Active; IC50 [3]: 1640 µM; Activity (Mus musculus [11]): 27.11 g; inhibition in vivo at 60 mg/kg/day (CCRF S-180 [12]): 48.9%; Activity (HepG2 [13]): 1.04 g; Activity (CCRF S-180 [14]): 1.01 g; survival at 60 mg/kg/day [15]: 43.9%; IC50 [6]: 1620 µM; Activity (Mus musculus [16]): 19.6 g |
| O=C(CN1CCOCC1)N1N=C(c2cc3ccccc3oc2=O)CC1c1ccccc1C(F)(F)F (centres undefined) | 21 µM | 3.03 µM | 10 µM | 14.2 µM | 12.1 µM |  |
| O=C(CN1CCC(O)CC1)N1N=C(c2cc3ccccc3oc2=O)CC1c1ccccc1 (centres undefined) |  |  |  |  |  | inhibition [7]: inactive; IC50 (HepG2 [1]; hepg2): Not Active; IC50 ([4]; mgc-803): Not Active; IC50 (Bcap37; bcap37): Not Active; IC50 ([5]; pc-3): Not Active |
| CCN(CC)CC(=O)N1N=C(c2cc3ccccc3oc2=O)CC1c1ccccc1 (centres undefined) | 11.4 µM | 5.57 µM | 8.52 µM | 3.5 µM | 6.41 µM |  |
| CNCC(=O)N1N=C(c2cc3ccccc3oc2=O)CC1c1ccccc1 (centres undefined) | 24 µM | 3.15 µM | 12.8 µM | 4.22 µM | 2.3 µM |  |
| O=c1oc2ccccc2cc1C1=NN(S(=O)(=O)c2ccc([N+](=O)[O-])cc2)C(c2ccccc2)C1 (centres undefined) |  | 31.3 µM | 41.2 µM | 37 µM | 46.6 µM | IC50 (HepG2 [1]; hepg2): Not Active |
| CC1=NN(S(=O)(=O)c2ccc([N+](=O)[O-])cc2)C(c2cc(Cl)ccc2O)C1 (centres undefined) |  | 41.2 µM |  | 52.3 µM | 44.2 µM | IC50 (HepG2 [1]; hepg2): Not Active; IC50 ([4]; mgc-803): Not Active |
| NC(=O)C1CCN(CC(=O)N2N=C(c3cc4ccccc4oc3=O)CC2c2ccccc2)CC1 (centres undefined) | 19.3 µM | 31.2 µM | 21.5 µM | 18.5 µM | 8.31 µM |  |
| CC1=NN(C(=O)CCc2ccccc2)C(c2ccccc2O)C1 (centres undefined) | 20.6 µM | 11 µM | 24.1 µM | 25.7 µM | 9.38 µM |  |
| CC(=O)Oc1ccccc1C1CC(C)=NN1C(=O)CN1CCC(O)CC1 (centres undefined) | 12.3 µM | 5.69 µM | 3.51 µM | 9.8 µM | 25.6 µM | IC50 [3]: 2510 µM; IC50 [6]: 2230 µM |
| COc1ccccc1C1CC(C)=NN1C(=O)CN1CCC(OC)CC1 (centres undefined) | 22 µM | 8.4 µM | 9.55 µM | 18.8 µM | 27.2 µM |  |
| CC1=NN(C(=O)CN2CCCC2)C(c2ccccc2O)C1 (centres undefined) | 5.54 µM | 5.44 µM | 17.9 µM | 5.35 µM | 6.67 µM |  |
| CCCCCCN(CCCCCC)CC(=O)N1N=C(c2cc3ccccc3oc2=O)CC1c1ccccc1C(F)(F)F (centres undefined) | 12 µM | 4.77 µM | 6.87 µM | 12.2 µM | 6.03 µM |  |
| CCC(=O)N1N=C(c2cc3ccccc3oc2=O)CC1c1ccccc1 (centres undefined) | 9.61 µM | 3.63 µM | 5.3 µM | 46.3 µM | 4.37 µM |  |
| CC(=O)Oc1ccccc1C1CC(C)=NN1C(=O)CCl (centres undefined) | 2.52 µM | 1.27 µM | 3.01 µM | 6.81 µM | 3.58 µM | IC50 [3]: 1840 µM; IC50 [6]: 2530 µM |
| CC1=NN(C(=O)CCl)C(c2cc(Br)cc(Br)c2O)C1 (centres undefined) | 3.35 µM | 3.68 µM | 4.91 µM | 51.1 µM | 5.82 µM |  |
| CC1=NN(C(=O)CN2CCN(C)CC2)C(c2ccccc2O)C1 (centres undefined) |  | 2.1 µM | 7.85 µM | 6.21 µM | 11.8 µM | IC50 (HepG2 [1]; hepg2): Not Active |
| CC(=O)Oc1ccccc1C1CC(C)=NN1C(=O)CN1CCCCC1C (centres undefined) |  | 6.2 µM | 5.14 µM | 17.9 µM | 11.1 µM | IC50 (HepG2 [1]; hepg2): Not Active |
| CC1=NN(C(=O)CN2CCCCC2)C(c2ccccc2O)C1 (centres undefined) | 3.02 µM | 4.63 µM | 4.31 µM | 33.1 µM | 5.89 µM | Activity (Mus musculus [8]): 24.89 g; Survival [9]: 23.41 days; inhibition in vivo at 60 mg/kg/day (HepG2 [10]): 39.4%; IC50 [3]: 1290 µM; Activity (Mus musculus [11]): 26 g; inhibition in vivo at 60 mg/kg/day (CCRF S-180 [12]): 44.4%; Activity (HepG2 [13]): 1.17 g; Activity (CCRF S-180 [14]): 1.1 g; survival at 60 mg/kg/day [15]: 41%; IC50 [6]: 1800 µM; Activity (Mus musculus [16]): 19.3 g |
| CC[N+](C)(CC)CC(=O)N1N=C(C)CC1c1ccccc1OC (centres undefined) | 3.67 µM | 3.44 µM | 3.32 µM | 5.15 µM | 4.17 µM |  |
| CCN(CC)CC(=O)N1N=C(C)CC1c1ccccc1OC(C)=O (centres undefined) | 33.2 µM |  | 29.5 µM | 44.2 µM | 51.2 µM | inhibition [7]: inactive |
